Results: ChEMBL document CHEMBL5033992, “Discovery and Synthesis of a Pyrimidine-Based Aurora Kinase Inhibitor to Reduce Levels of MYC Oncoproteins” (J Med Chem, 2021)
pIC50: −log10 of the molar value. Calls of active or inactive are those of the source. The calls are words filed in the database; no cut-off is given here.

How the values were obtained:
[1] = molecular target: T1, Aurora kinase A (Homo sapiens) (UniProt O14965); settings: SKNBE2, dose 50-1000 nM, time 24.0 hrs
T1 sequence (whole entry): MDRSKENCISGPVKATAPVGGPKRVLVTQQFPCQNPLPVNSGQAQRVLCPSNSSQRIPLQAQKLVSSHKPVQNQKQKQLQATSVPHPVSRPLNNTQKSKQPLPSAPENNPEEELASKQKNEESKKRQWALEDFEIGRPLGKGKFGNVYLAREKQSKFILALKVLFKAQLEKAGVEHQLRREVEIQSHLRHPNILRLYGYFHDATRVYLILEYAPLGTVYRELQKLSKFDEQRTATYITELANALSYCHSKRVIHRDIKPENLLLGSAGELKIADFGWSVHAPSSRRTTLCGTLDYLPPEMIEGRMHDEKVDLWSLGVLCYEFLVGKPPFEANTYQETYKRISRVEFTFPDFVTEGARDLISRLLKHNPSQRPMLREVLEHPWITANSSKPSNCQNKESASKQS

[2] = Volume of distribution at steady state in ICR mouse at 2 mg/kg, iv measured up to 24 hrs by LC-MS/MS analysis; type: ADME, organism-based; settings: in vivo, read-out: Vdss
[3] = test system: NCI-H526; assay: Growth inhibition of human NCI-H526 cells assessed as reduction in cell viability after 72 hrs by PrestoBlue Cell Viability assay; type: functional, cell-based; settings: NCI-H526, 72 h
Method in brief: (§1)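 Cells seeded at 5000–10,000 per well; after 24 h, treated with an eight-point titration from 0 to 10 μM in triplicate. After 72 h exposure, viability read by PrestoBlue fluorescence, and IC50 computed from the titration. SCLC lines grown in RPMI1640 and SK-N-BE(2) in MEM, each with 10% FBS.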

[4] = Growth inhibition of human NCI-H841 cells assessed as reduction in cell viability after 72 hrs by PrestoBlue Cell Viability assay; type: functional, cell-based; settings: NCI-H841, 72 h
Method in brief: as §1

[5] = test system: NCI-H82; assay: Down regulation of cMYC protein expression level in human NCI-H82 cells at 1 uM incubated for 2 to 4 hrs in presence of MG132 by Western blot analysis; type: functional, cell-based; settings: time 2-4 hrs
[6] = test system: NCI-H82; assay: Inhibition of Histone H3 phosphorylation in human NCI-H82 cells assessed as reduction in phosphorylation at Ser 10 residue at 50 to 1000 nM after 24 hrs by Western blot analysis; type: cell-based; settings: dose 50-1000 nM
Method in brief: (§2)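 Cells treated with compound at various concentrations for 24 h, then washed in PBS, lysed in Laemmli buffer and boiled 10 min. Lysates run on SDS-PAGE, transferred to PVDF and probed with antibodies, then AP- or HRP-conjugated secondaries with chemiluminescent detection. Loading control β-actin. NCI-H82 grown in RPMI1640 and SK-N-BE(2) in MEM, each with 10% FBS. Relative levels quantified from triplicate experiments.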

[7] = Half life in ICR mouse at 2 mg/kg, iv measured up to 24 hrs by LC-MS/MS analysis; type: ADME, organism-based; settings: in vivo
[8] = AUC (0 to inf) in ICR mouse at 10 mg/kg, po measured up to 24 hrs by LC-MS/MS analysis; type: ADME, organism-based; parameters: route oral, dose 10 mg/kg, time <=24; settings: in vivo
[9] = Cmax in ICR mouse at 10 mg/kg, po measured up to 24 hrs by LC-MS/MS analysis; type: ADME, organism-based; parameters: route oral, dose 10 mg/kg, time <=24; settings: in vivo
[10] = test system: NCI-H82; assay: Induction of cell cycle arrest in human NCI-H82 cells at 1 uM after 24 hrs by Propidium iodide staining based flow cytometric analysis; type: functional
[11] = Toxicity in athymic nu/nu nude mouse xenografted with NCI-H446 cells assessed as reduction in body weight at 50 mg/kg, iv administered at 5 on-2-off for 2 to 4 weeks relative to control; type: organism-based; parameters: scale not given: the % may be the effect or the level left; settings: in vivo, time 2-4 weeks
Method in brief: (§3)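 Male athymic nu/nu mice, 6 weeks old, inoculated subcutaneously with 1 × 10⁶ NCI-H446 cells in saline with 50% Matrigel. Dosing IV or oral, vehicle 5% dimethylacetamide/95% PEG400, on a 5-on-2-off schedule for 2–4 weeks once tumors reached ≥200 mm³. Caliper volume = length × width²/2; tumors and body weight measured at least twice weekly. ANOVA with Student–Newman–Keuls, P < 0.05.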

[12] = Clearance in ICR mouse at 2 mg/kg, iv measured up to 24 hrs by LC-MS/MS analysis; type: ADME, organism-based; settings: in vivo
[13] = test system: SK-N-BE(2); assay: Growth inhibition of human SKNBE2 cells assessed as reduction in cell viability after 24 hrs by PrestoBlue Cell Viability assay; settings: SKNBE2, 24 h
[14] = Tmax in ICR mouse at 10 mg/kg, po measured up to 24 hrs by LC-MS/MS analysis; type: ADME, organism-based; settings: in vivo
[15] = Oral bioavailability in ICR mouse at 10 mg/kg measured up to 24 hrs by LC-MS/MS analysis; type: ADME, organism-based; settings: in vivo
[16] = Half life in ICR mouse at 10 mg/kg, po measured up to 24 hrs by LC-MS/MS analysis; type: ADME, organism-based; settings: in vivo
[17] = test system: SKNBE2; assay: Inhibition of Histone H3 phosphorylation in human SKNBE2cells assessed as reduction in phosphorylation at Ser 10 residue at 50 to 1000 nM after 24 hrs by Western blot analysis; settings: dose 50-1000 nM
Method in brief: as §2

[18] = test system: NCI-H82; assay: Down regulation of Cyclin B1 expression in human NCI-H82 cells at 50 to 1000 nM after 24 hrs by Western blot analysis; type: functional, cell-based; settings: dose 50-1000 nM
Method in brief: as §2

[19] = AUC (0 to inf) in ICR mouse at 2 mg/kg, iv measured up to 24 hrs by LC-MS/MS analysis; type: ADME, organism-based; parameters: route intravenous, dose 2 mg/kg, time <=24; settings: ICR, in vivo
[20] = molecular target: Aurora kinase B (Homo sapiens) (UniProt Q96GD4); assay: Inhibition of Aurora B phosphorylation in human SKNBE2 cells assessed as reduction in phosphorylation at Thr 232 residue at 50 to 1000 nM after 24 hrs by Western blot analysis; type: cell-based; settings: dose 50-1000 nM
Method in brief: as §2

[21] = test system: SK-N-BE(2); assay: Down regulation of Cyclin B1 expression in human SKNBE2 cells at 50 to 1000 nM after 24 hrs by Western blot analysis; type: functional, cell-based; settings: dose 50-1000 nM
Method in brief: as §2

[22] = molecular target: T1, Aurora kinase A (Homo sapiens); settings: NCI-H82, dose 50-1000 nM, time 24.0 hrs
[23] = molecular target: Aurora kinase B (Homo sapiens) (UniProt Q96GD4); assay: Inhibition of Aurora B phosphorylation in human NCI-H82 cells assessed as reduction in phosphorylation at Thr 232 residue at 50 to 1000 nM after 24 hrs by Western blot analysis; type: cell-based; settings: dose 50-1000 nM
Method in brief: as §2

[24] = test system: NCI-H209; assay: Growth inhibition of human NCI-H209 cells assessed as reduction in cell viability after 72 hrs by PrestoBlue Cell Viability assay; type: functional, cell-based; settings: NCI-H209, 72 h
Method in brief: as §1

[25] = Inhibition of Histone H3 phosphorylation in human NCI-H446 cells xenografted in assessed as reduction in phosphorylation at Ser 10 residue at 100 mg/kg, po measured upto 8 hrs by western blot analysis relative to control
[26] = test system: NCI-H446; assay: Anti-tumor activity against human NCI-H446 cells xenografted in athymic nu/nu nude mouse assessed as reduction in tumor volume at 50 to 100 mg/kg, po administered at 5 on-2-off for 2 to 4 weeks; type: functional, organism-based; settings: dose 50-100 mg/kg, time 2-4 weeks
Method in brief: as §3

[27] = test system: NCI-H446; assay: Induction of apoptosis in human NCI-H446 cells xenografted in athymic nu/nu nude mouse assessed as increase in cleaved CASP3 protein expression level at 100 mg/kg, po measured up to 24 hrs by IHC analysis; settings: time hrs <=24
[28] = Toxicity in athymic nu/nu nude mouse xenografted with NCI-H446 cells assessed as reduction in body weight 50 mg/kg, po administered at 5 on-2-off for 3 weeks and further dosed 100 mg/kg, po for 4 th week relative to control; type: organism-based; parameters: scale not given: the % may be the effect or the level left; settings: in vivo, 672 h, at 50 to 100 mg/kg, dose 50-100 mg/kg, time 4 weeks
Method in brief: as §3

[29] = test system: NCI-H446; assay: Effect on cMYC protein expression level in human NCI-H446 cells xenografted in athymic nu/nu nude mouse at 100 mg/kg, po measured upto 24 hrs by western blot analysis relative to control; settings: time hrs <=24
[30] = Toxicity in athymic nu/nu nude mouse xenografted with NCI-H446 cells assessed as reduction in body weight at 50 to 100 mg/kg, po administered at 5 on-2-off for 2 to 4 weeks relative to control; type: organism-based; parameters: scale not given: the % may be the effect or the level left; settings: in vivo, dose lower 50 mg/kg, time lower 2 weeks, dose upper 100 mg/kg, time upper 4 weeks
Method in brief: as §3

[31] = test system: NCI-H446; assay: Induction of apoptosis in human NCI-H446 cells xenografted in athymic nu/nu nude mouse assessed as increase in cleaved PARP1 protein expression level at 100 mg/kg, po measured up to 24 hrs by Western blot analysis; settings: time hrs <=24
[32] = test system: NCI-H446; assay: Anti-tumor activity against human NCI-H446 cells xenografted in athymic nu/nu nude mouse assessed as reduction in tumor volume at 50 mg/kg, po administered at 5 on-2-off for 3 weeks and further dosed 100 mg/kg, po for 4 th week relative to control; type: functional, organism-based; settings: time 4.0 weeks
Method in brief: as §3

Sequence of Aurora kinase B (Homo sapiens) (Q96GD4 whole entry): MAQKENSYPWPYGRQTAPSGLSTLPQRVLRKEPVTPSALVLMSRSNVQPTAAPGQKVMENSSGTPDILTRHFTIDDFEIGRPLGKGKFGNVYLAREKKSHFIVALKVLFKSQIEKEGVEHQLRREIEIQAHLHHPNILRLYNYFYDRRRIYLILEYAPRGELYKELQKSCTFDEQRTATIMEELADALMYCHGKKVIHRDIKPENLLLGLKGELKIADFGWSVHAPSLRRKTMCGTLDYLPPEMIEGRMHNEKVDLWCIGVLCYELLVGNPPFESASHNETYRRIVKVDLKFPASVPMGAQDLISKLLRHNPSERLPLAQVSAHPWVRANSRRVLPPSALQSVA

In the case of `CCN1CCN(c2cc(Nc3cc(C)[nH]n3)nc(N[C@H]3CCN(C(=O)c4ccc(Cl)cc4F)C3)n2)CC1`, the inhibition [1] was “Dose-Dependent Effect”, the Vd [2] was 11.3 L/kg and the pIC50 [3] was over 7.00. For the same compound, the pIC50 [4] was 5.68, the Activity [5] was “inactive” and the inhibition [6] was “Active”. For the same compound, the half-life [7] was 4 h, the AUC(0-inf) [8] was 533 ng·h/mL and the Cmax [9] was 395 ng/mL. For the same compound, the Activity [10] was “Active”, the Activity [11] was under 5% and the clearance [12] was 53.7 mL/min/kg. For the same compound, the pIC50 [13] was 9.00, the Tmax [14] was 1 h and the bioavailability [15] was 16.8%. For the same compound, the half-life [16] was 1.6 h, the inhibition [17] was “Active” and the Activity [18] was “Active”. For the same compound, the AUC(0-inf) [19] was 703 ng·h/mL, the inhibition [20] was “Dose-Dependent Effect” and the Activity [21] was “Active”. The inhibition [22] was “Dose-Dependent Effect”, the inhibition [23] was “Dose-Dependent Effect” and the pIC50 [24] was 7.68.

With `CCC(=O)n1nc(C)cc1Nc1cc(N2CCN(CC)CC2)nc(N[C@H]2CCN(C(=O)c3ccc(Cl)cc3F)C2)n1` the inhibition in vivo at 100 mg/kg [25] was over 90%, the Vd [2] was 3.4 L/kg and the Activity [26] was “Dose-Dependent Effect”. For the same compound, the Activity [27] was “Active”, the Activity [28] was under 5% and the Activity [29] was “Active”. For the same compound, the half-life [7] was 4.8 h, the AUC(0-inf) [8] was 4400 ng·h/mL and the Cmax [9] was 2080 ng/mL. For the same compound, the Activity [30] was under 5%, the clearance [12] was 21.3 mL/min/kg and the Activity [31] was “Active”. For the same compound, the Tmax [14] was 0.3 h, the half-life [16] was 2.7 h and the AUC(0-inf) [19] was 1410 ng·h/mL. The Activity [32] was “Active”.
